Measured values collected from several papers.
Compare with care: the assays were run in different laboratories.
PTGS2: Prostaglandin G/H synthase 2 (PTGS2, Ovis aries, UniProt P79208)
GSK3B: Glycogen synthase kinase-3 beta (GSK3B, Homo sapiens, UniProt P49841)
AVPR1A: Vasopressin V1a receptor (AVPR1A, Homo sapiens, UniProt P37288)

Compound | target | effect on | action | method | cells | concentration | inhibition [%]
O=c1c(O)c(-c2ccc(O)cc2)oc2cc(O[C@@H]3O[C@H](CO)[C@@H](O)[C@H](O)[C@H]3O)cc(O)c12 | PTGS2 | enzyme activity | inhibitor | absorbance |  | 50 µM | 66.3
O=C1OC(CN2CCOCC2)CN1/N=C/c1ccc([N+](=O)[O-])o1 (stereo not shown) | GSK3B | enzyme activity | inhibitor | ADP detection |  | 100 µM | 20.2
CS(=O)(=O)Nc1cccc(-c2csc(NC(=O)CSc3nc4nccnc4c(=O)n3CCc3ccccc3)n2)c1 | Phosphatidylinositol 4-kinase type 2-beta (PI4K2B, Homo sapiens, UniProt Q8TCG2) | enzyme activity | inhibitor |  |  | 10 µM | -5
Cc1c(C(N)=O)cc([N+](=O)[O-])cc1[N+](=O)[O-] | GSK3B | enzyme activity | inhibitor | ADP detection |  | 100 µM | 17.1
O=c1c(O)c(-c2ccc(O)cc2)oc2cc(O)cc(O)c12 | PTGS2 | enzyme activity | inhibitor | absorbance |  | 50 µM | 52.2
O=C1N=C(N2CCCCN2)S/C1=C\c1ccc(F)cc1O | AVPR1A | ligand displacement |  | radioligand |  | 10 µM | < 10
CC[C@H]1C(=O)OC[C@@H]1Cc1cncn1C.O=[N+]([O-])O | GSK3B | enzyme activity | inhibitor | ADP detection |  | 100 µM | 28.2
CN(C)C1CCN(CC#Cc2nn(C3CCCC3)c3nc(NCc4ccccc4)ncc23)C1 (stereo not shown) | Protein-tyrosine kinase 6 (PTK6, Homo sapiens, UniProt Q13882) | enzyme activity | inhibitor | FRET |  | 10 µM | 6
O=C(c1ccc(Cl)cc1)N(Cc1ccccc1)C1CCCCC1 | Motilin receptor (MLNR, Homo sapiens, UniProt O43193) | cell-free assay |  |  |  | 10 µM | 18.7
O=c1c(O[C@@H]2O[C@H](CO)[C@@H](O)[C@H](O)[C@H]2O)c(-c2ccc(O)cc2)oc2cc(O)cc(O)c12 | PTGS2 | enzyme activity | inhibitor | absorbance |  | 50 µM | 55.1
CNc1cc(Oc2cc(C(=O)Nc3cc(N4CCN(C)CC4)cc(C(F)(F)F)c3)ccc2C)ncn1 | 1-phosphatidylinositol 3-phosphate 5-kinase (PIKFYVE, Homo sapiens, UniProt Q9Y2I7) | target engagement in cells | inhibitor | chemoproteomics | Huh-7 | 1 µM | -98.4
C[C@@H]1CN(c2c(F)c(N)c3c(=O)c(C(=O)O)cn(C4CC4)c3c2F)C[C@H](C)N1 | GSK3B | enzyme activity | inhibitor | ADP detection |  | 100 µM | 14
CCN(c1cc(C#CCN2CCOCC2)cc(C(=O)NCc2c(C)cc(C)[nH]c2=O)c1C)[C@H]1CC[C@H](N(C)CCOC)CC1 | Protein arginine N-methyltransferase 8 (PRMT8, Homo sapiens, UniProt Q9NR22) | enzyme activity | inhibitor |  |  | 1 µM | 9
COc1cc(NC(C)=O)c(Cl)cc1C(=O)Nc1nccs1 | AVPR1A | cell-free assay |  |  |  | 10 µM | -0.8
Ic1cccc2cnccc12 | Protein mono-ADP-ribosyltransferase TIPARP (TIPARP, Homo sapiens, UniProt Q7Z3E1) | enzyme activity | inhibitor |  |  | 10 µM | 2
COC(=O)C1=C(C#N)NC(C)=C(C(=O)OC(C)C)C1c1cccc([N+](=O)[O-])c1 (stereo not shown) | GSK3B | enzyme activity | inhibitor | ADP detection |  | 100 µM | 25.3
Oc1cccc(Nc2nc(-c3ccc(F)cc3F)cs2)c1 | AVPR1A | cell-free assay |  |  |  | 10 µM | 1.2
CC(=O)c1nn(CC(=O)N2C[C@H](F)C[C@H]2C(=O)Nc2cccc(Br)n2)c2ccc(-c3cnc(C)nc3)cc12 | Cathepsin G (CTSG, Homo sapiens, UniProt P08311) | enzyme activity | inhibitor |  |  | 10 µM | 0.4
COc1cc([C@@H]2c3cc4c(cc3[C@@H](O[C@@H]3O[C@@H]5CO[C@@H](C)O[C@H]5[C@H](O)[C@H]3O)[C@H]3COC(=O)[C@H]23)OCO4)cc(OC)c1O | GSK3B | enzyme activity | inhibitor | ADP detection |  | 100 µM | 15.4
